{"source": "ChEMBL document CHEMBL1123309", "about": "“Esters and lactones of phenolic amino carboxylic acids: prodrugs for iron chelation” (J Med Chem, 1986)", "key": {"Mus musculus [1]": {"tested_on": "Mus musculus", "assay": "BDF1 male mice were administered with 200 mg/kg ip and percent change in iron levels was determined in Feces", "type": "functional", "settings": "route intraperitoneal", "in_short": "(§1)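 Male BDF1 mice made iron-overloaded by transfusion of washed, heat-treated (50 °C, 30 min) canine red cells. Dosing began 2 days after the last transfusion, once daily for 7 days, in distilled water or 2% Polysorbate 80 suspension. Daily group urine was collected. Pooled feces were digested in 1 N HCl (90 °C, 30 min). Liver and spleen were homogenized in saline. Iron was measured by atomic absorption and expressed as % change vs transfused controls.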"}, "Mus musculus [2]": {"tested_on": "Mus musculus", "assay": "BDF1 male mice were administered with 200 mg/kg po and percent change in iron levels was determined in Spleen", "type": "functional", "in_short": "(§2)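 Hypertransfused male BDF1 mice (canine red cells, washed and heated at 50 °C for 30 min) were dosed orally for 7 days with compound in distilled water or a fine suspension with Polysorbate 80 (2% final). Daily group urine and pooled feces (1 N HCl digest, 90 °C, 30 min, triplicate) were collected, and liver and spleen were homogenized. Iron was measured by atomic absorption and reported as % change vs transfused control.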"}, "Mus musculus [3]": {"tested_on": "Mus musculus", "assay": "BDF1 male mice were administered with 200 mg/kg ip and percent change in iron levels was determined in Urine", "type": "functional", "settings": "route intraperitoneal", "in_short": "as §1"}, "Mus musculus [4]": {"tested_on": "Mus musculus", "assay": "BDF1 male mice were administered with 200 mg/kg po and percent change in iron levels was determined in Liver", "type": "functional", "in_short": "as §2"}, "Mus musculus [5]": {"tested_on": "Mus musculus", "assay": "BDF1 male mice were administered with the compound and number of survivors was determined at a dose 200 mg/kg peroral out of 10 tested", "type": "functional", "settings": "route oral", "in_short": "(§3)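 Male BDF1 mice were iron-loaded by transfusion of canine red cells. The cells were heparinised, washed twice in isotonic saline and heated at 50 °C for 30 min. Dosing started two days after the last transfusion, once daily for 7 consecutive days. Compounds were given in distilled water or as a fine aqueous suspension with Polysorbate 80 (2% final). Toxic signs were recorded daily and survivors counted per group.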"}, "Mus musculus [6]": {"tested_on": "Mus musculus", "assay": "BDF1 male mice were administered with the compound and number of survivors was determined at a dose 200 mg/kg ip out of 10 tested", "type": "functional", "settings": "route intraperitoneal", "in_short": "as §3"}, "Mus musculus [7]": {"tested_on": "Mus musculus", "assay": "BDF1 male mice were administered with 200 mg/kg ip and percent change in iron levels was determined in Liver", "type": "functional", "settings": "route intraperitoneal", "in_short": "as §1"}, "Mus musculus [8]": {"tested_on": "Mus musculus", "assay": "BDF1 male mice were administered with 200 mg/kg poand percent change in iron levels was determined in Urine", "type": "functional", "in_short": "as §2"}, "Mus musculus [9]": {"tested_on": "Mus musculus", "assay": "BDF1 male mice were administered with 200 mg/kg po and percent change in iron levels was determined in Feces", "type": "functional", "in_short": "as §2"}, "Mus musculus [10]": {"tested_on": "Mus musculus", "assay": "BDF1 male mice were administered with 200 mg/kg ip and percent change in iron levels was determined in Spleen", "type": "functional", "settings": "route intraperitoneal", "in_short": "as §1"}, "Mus musculus [11]": {"tested_on": "Mus musculus", "assay": "BDF1 male mice were administered with 300 mg/kg intraperitoneally and percent change in iron levels was determined in Urine", "type": "functional", "settings": "route intraperitoneal", "in_short": "(§4)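 Male BDF1 mice were hypertransfused with washed, heat-treated (50 °C, 30 min) canine red cells. Starting 2 days after the last transfusion, they received one ip injection daily for 7 days, in distilled water or an aqueous suspension with Polysorbate 80 (2% final). Group urine was collected every 24 h. Feces were digested in 1 N HCl (90 °C, 30 min, triplicate). Liver and spleen were homogenized. Iron was measured by atomic absorption and reported as % change vs transfused controls.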"}, "Rattus norvegicus [12]": {"tested_on": "Rattus norvegicus", "assay": "Percent change in iron levels was determined in feces using iron overload rat model where the route of administration is Peroral", "type": "ADME, organism-based", "settings": "in vivo, po"}, "Mus musculus [13]": {"tested_on": "Mus musculus", "assay": "BDF1 male mice were administered with 300 mg/kg intraperitoneally and percent change in iron levels was determined in Feces", "type": "functional", "settings": "route intraperitoneal", "in_short": "as §4"}, "Rattus norvegicus [14]": {"tested_on": "Rattus norvegicus", "assay": "Percent change in iron levels was determined in urine using iron overload rat model where the route of administration is Intraperitoneal", "type": "ADME, organism-based", "settings": "in vivo, ip"}, "Mus musculus [15]": {"tested_on": "Mus musculus", "assay": "BDF1 male mice were administered with 300 mg/kg intraperitoneally and percent change in iron levels was determined in liver", "type": "functional", "settings": "route intraperitoneal", "in_short": "as §4"}, "Mus musculus [16]": {"tested_on": "Mus musculus", "assay": "BDF1 male mice were administered with 300 mg/kg intraperitoneally and number of survivors was determined out of 10 tested", "type": "functional", "settings": "route intraperitoneal", "in_short": "as §3"}, "Mus musculus [17]": {"tested_on": "Mus musculus", "assay": "BDF1 male mice were administered with 300 mg/kg intraperitoneally and percent change in iron levels was determined in Spleen", "type": "functional", "settings": "route intraperitoneal", "in_short": "as §4"}, "[18]": {"assay": "Compound was evaluated for lethal dose after intraperitoneal administration using iron overload rat model", "type": "toxicity, organism-based", "settings": "in vivo, ip"}, "Rattus norvegicus [19]": {"tested_on": "Rattus norvegicus", "assay": "Percent change in iron levels was determined in urine using iron overload rat model where the route of administration is Peroral", "type": "ADME, organism-based", "settings": "in vivo, po"}, "Rattus norvegicus [20]": {"tested_on": "Rattus norvegicus", "assay": "Percent change in iron levels was determined in feces using iron overload rat model where the route of administration is Intraperitoneal", "type": "ADME, organism-based", "settings": "in vivo, ip"}, "[21]": {"assay": "Half life was determined in the presence of Fe(III) Spectrophotometrically", "type": "ADME", "in_short": "(§5)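 Iron(III)-promoted hydrolysis was followed spectrophotometrically in 50% aqueous methanol with Hepes buffer at pH 7.5 and 38 °C. Ester and ferric nitrate were each 1.7 × 10⁻⁴ M. The read-out was the rise in absorbance at 480 nm. Data were fitted by nonlinear least squares for consecutive first-order processes.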"}, "Mus musculus [22]": {"tested_on": "Mus musculus", "assay": "BDF1 male mice were administered with 200 mg/kg intraperitoneally and percent change in iron levels was determined in liver", "type": "functional", "settings": "route intraperitoneal", "in_short": "as §1"}, "Mus musculus [23]": {"tested_on": "Mus musculus", "assay": "BDF1 male mice were administered with 200 mg/kg peroral and percent change in iron levels was determined in Liver", "type": "functional", "settings": "route oral", "in_short": "as §1"}, "Mus musculus [24]": {"tested_on": "Mus musculus", "assay": "BDF1 male mice were administered with 200 mg/kg peroral and number of survivors was determined out of 10 tested", "type": "functional", "settings": "route oral", "in_short": "as §3"}, "Mus musculus [25]": {"tested_on": "Mus musculus", "assay": "BDF1 male mice were administered with 200 mg/kg peroral and percent change in iron levels was determined in Spleen", "type": "functional", "settings": "route oral", "in_short": "as §2"}, "Mus musculus [26]": {"tested_on": "Mus musculus", "assay": "BDF1 male mice were administered with 200 mg/kg intraperitoneally and percent change in iron levels was determined in Urine", "type": "functional", "settings": "route intraperitoneal", "in_short": "as §1"}, "[27]": {"assay": "First order rate constant was determined in the presence of Fe(3+) Titrimetrically", "type": "ADME", "in_short": "(§6)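 Metal and chelator were each 5 × 10⁻⁴ M. Constant pH was held with 0.05 M NaOH. Hydrolysis rate came from base consumption, with first-order kinetics.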"}, "Mus musculus [28]": {"tested_on": "Mus musculus", "assay": "BDF1 male mice were administered with 200 mg/kg intraperitoneally and percent change in iron levels was determined in Feces", "type": "functional", "settings": "route intraperitoneal", "in_short": "as §1"}, "[29]": {"assay": "Half life was determined in the presence of Fe(III) Titrimetrically", "type": "ADME", "in_short": "as §6"}, "Mus musculus [30]": {"tested_on": "Mus musculus", "assay": "BDF1 male mice were administered with 200 mg/kg peroral and percent change in iron levels was determined in Feces", "type": "functional", "settings": "route oral", "in_short": "as §1"}, "Mus musculus [31]": {"tested_on": "Mus musculus", "assay": "BDF1 male mice were administered with 200 mg/kg peroral and percent change in iron levels was determined in Urine", "type": "functional", "settings": "route oral", "in_short": "as §2"}, "Mus musculus [32]": {"tested_on": "Mus musculus", "assay": "BDF1 male mice were administered with 200 mg/kg intraperitoneally and percent change in iron levels was determined in Spleen", "type": "functional", "settings": "route intraperitoneal", "in_short": "as §1"}, "Mus musculus [33]": {"tested_on": "Mus musculus", "assay": "BDF1 male mice were administered with 200 mg/kg intraperitoneally and number of survivors was determined out of 10 tested", "type": "functional", "settings": "route intraperitoneal", "in_short": "as §3"}, "[34]": {"assay": "First order rate constant was determined in the presence of Fe(3+) Spectrophotometrically", "type": "ADME", "in_short": "as §5"}}, "data": [{"smiles": "CC(C)(C)OC(=O)CN(CCN(CC(=O)OC(C)(C)C)Cc1ccccc1O)Cc1ccccc1O", "values": [{"measurement": "Iron change", "setting": "Mus musculus [1]", "result": -1, "unit": "%"}, {"measurement": "Iron change", "setting": "Mus musculus [2]", "result": 5, "unit": "%"}, {"measurement": "Iron change", "setting": "Mus musculus [3]", "result": -1, "unit": "%"}, {"measurement": "Iron change", "setting": "Mus musculus [4]", "result": 6, "unit": "%"}, {"measurement": "No. of survivors", "setting": "Mus musculus [5]", "result": 10}, {"measurement": "No. of survivors", "setting": "Mus musculus [6]", "result": 10}, {"measurement": "Iron change", "setting": "Mus musculus [7]", "result": 10, "unit": "%"}, {"measurement": "Iron change", "setting": "Mus musculus [8]", "result": -27, "unit": "%"}, {"measurement": "Iron change", "setting": "Mus musculus [9]", "result": -13, "unit": "%"}, {"measurement": "Iron change", "setting": "Mus musculus [10]", "result": -5, "unit": "%"}]}, {"smiles": "O=C(O)CN(Cc1ccccc1O)CC(O)CN(CC(=O)O)Cc1ccccc1O", "values": [{"measurement": "Iron change", "setting": "Mus musculus [11]", "result": 127, "unit": "%"}, {"measurement": "Iron change", "setting": "Rattus norvegicus [12]", "result": 20, "unit": "%"}, {"measurement": "Iron change", "setting": "Mus musculus [13]", "result": -32, "unit": "%"}, {"measurement": "Iron change", "setting": "Rattus norvegicus [14]", "result": 118, "unit": "%"}, {"measurement": "Iron change", "setting": "Mus musculus [15]", "result": -50, "unit": "%"}, {"measurement": "No. of survivors", "setting": "Mus musculus [16]", "result": 10}, {"measurement": "Iron change", "setting": "Mus musculus [17]", "result": 6, "unit": "%"}, {"measurement": "LD50", "setting": "[18]", "result": "≥ 800", "unit": "mg/kg"}, {"measurement": "Iron change", "setting": "Rattus norvegicus [19]", "result": 30, "unit": "%"}, {"measurement": "Iron change", "setting": "Rattus norvegicus [20]", "result": 255, "unit": "%"}]}, {"smiles": "O=C1CN(CCN2CC(=O)Oc3ccccc32)c2ccccc2O1", "values": [{"measurement": "half-life", "setting": "[21]", "result": 1.97, "unit": "h"}, {"measurement": "Iron change", "setting": "Mus musculus [22]", "result": -68, "unit": "%"}, {"measurement": "Iron change", "setting": "Mus musculus [23]", "result": -56, "unit": "%"}, {"measurement": "No. of survivors", "setting": "Mus musculus [24]", "result": 10}, {"measurement": "Iron change", "setting": "Mus musculus [25]", "result": -30, "unit": "%"}, {"measurement": "Iron change", "setting": "Mus musculus [26]", "result": 157, "unit": "%"}, {"measurement": "10E2 k1", "setting": "[27]", "result": 0.97, "unit": "min⁻¹"}, {"measurement": "Iron change", "setting": "Mus musculus [28]", "result": -65, "unit": "%"}, {"measurement": "half-life", "setting": "[29]", "result": 1.19, "unit": "h"}, {"measurement": "Iron change", "setting": "Mus musculus [30]", "result": -2, "unit": "%"}, {"measurement": "Iron change", "setting": "Mus musculus [31]", "result": 93, "unit": "%"}, {"measurement": "Iron change", "setting": "Mus musculus [32]", "result": -17, "unit": "%"}, {"measurement": "No. of survivors", "setting": "Mus musculus [33]", "result": 8}, {"measurement": "10E2 k1", "setting": "[34]", "result": 0.587, "unit": "min⁻¹"}]}]}
